Key:
[1] = species: Rattus norvegicus; assay: Antiallergic activity in Sprague-Dawley rat assessed as inhibition of egg albumin/ Hemophilus pertussis antibody-induced passive cutaneous anaphylaxis (PCA) reaction; assay type: functional; details: read-out: ID50 (the source's name)
Summary of the method: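 Rats immunized ip with 0.5 mg egg albumin plus 0.5 cm3 heat-killed H. pertussis vaccine; serum collected at 18-20 days. Five 0.1-ml serum dilutions given intradermally on shaved back of 200-g rats. At 72 h, iv challenge with 4 mg EA plus 0.5% Evans blue; compound in THAM solution iv at challenge. Inhibition of spot count versus untreated; ID50 from 3-4 doses, six rats each.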

[2] = species: Rattus norvegicus; assay: Ratio of disodium cromoglycate ID50 to compound ID50 for antiallergic activity in Sprague-Dawley rat by passive cutaneous anaphylaxis (PCA) reaction; assay type: functional

Row | Compound | ED50 [1] [mg/kg] | Ratio [2]
1 | O=C(O)C(=O)Nc1cccc2c1ccc1c(=O)cc(C(=O)O)[nH]c12 | 0.1 | 25
2 | Cc1ccc(NC(=O)C(=O)O)c2c(=O)cc(C(=O)O)[nH]c12 | 0.4 | 
3 | O=C(O)C(=O)Nc1ccc(Cl)c2[nH]c(C(=O)O)cc(=O)c12 | 0.3 | 
4 | COc1ccc(NC(=O)C(=O)O)c2c(=O)cc(C(=O)O)[nH]c12 | 0.7 | 
5 | O=C(O)C(=O)Nc1ccc2[nH]c(C(=O)O)cc(=O)c2c1 | 7 | 
6 | Cc1cc(NC(=O)C(=O)O)cc2c(=O)cc(C(=O)O)[nH]c12 | 0.1 | 25
7 | Cc1c(NC(=O)C(=O)O)ccc2c(=O)cc(C(=O)O)[nH]c12 | 0.1 | 25
8 | O=C(O)C(=O)Nc1cc2c(=O)cc(C(=O)O)[nH]c2c2ccccc12 | 0.5 | 
9 | O=C([O-])c1cc(=O)c2c(OCC(O)COc3cccc4oc(C(=O)[O-])cc(=O)c34)cccc2o1.[Na+].[Na+] [CROMOLYN SODIUM] | 2.5 | 
